Test results taken from ChEMBL document CHEMBL1821638, “Targeting the human malaria parasite Plasmodium falciparum: in vitro identification of a new antiplasmodial hit in 4-phenoxy-2-trichloromethylquinazoline series” (Eur J Med Chem, 2011).
pIC50: −log10 of the molar value. Calls of active or inactive are those of the source. The calls are words filed in the database; no cut-off is given here.

Key:
[1] = Selectivity index, ratio of CC50 for human HepG2 cells to IC50 for chloroquine, pyrimethamine and proguanil-resistant Plasmodium falciparum W2; format: functional
[2] = Cytotoxicity against human HepG2 cells after 72 hrs by MTT assay; format: cell-based
Method in brief: (§1)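 HepG2 or HFF cells seeded in RPMI with 10% foetal bovine serum, L-glutamine and penicillin/streptomycin, 37 °C, 6% CO₂; after 24 h, medium with various compound concentrations added for 72 h. Wells checked microscopically for precipitate. MTT in serum-free medium 2 h at 37 °C, formazan dissolved in DMSO, absorbance at 570 nm (630 nm reference). Viability as percent of untreated control; doxorubicin reference.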

Plasmodium falciparum [3] = experiment: Antiplasmodial activity against chloroquine, pyrimethamine and proguanil-resistant Plasmodium falciparum W2 infected in human A positive erythrocytes after 72 hrs by SYBR Green I assay; format: functional, organism-based; settings: W2, 72 h
Plasmodium falciparum [4] = experiment: Antiplasmodial activity against chloroquine, pyrimethamine and proguanil-resistant Plasmodium falciparum W2 infected in human A positive erythrocytes at > 50 uM after 72 hrs by SYBR Green I assay; format: functional, organism-based
Method in brief: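 W2 strain kept in continuous culture in A+ human erythrocytes at 2.5% hematocrit. Medium was RPMI 1640 with 25 mM HEPES, 25 mM NaHCO3 and 10% A+ human serum, at 37 °C under 5% O2/5% CO2/90% N2, parasitaemia 1–6%. Drug exposure 72 h. Lysis buffer with SYBR Green I, saponin and Triton X-100, 15 min at 37 °C. Fluorescence read at ex 497/em 520 nm. IC50 by non-linear regression, mean of three independent experiments.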

[5] = Solubility of the compound; format: physicochemical
Salmonella typhimurium [6] = experiment: Mutagenic activity in Salmonella Typhimurium TA97a assessed as number of spontaneous and drug-induced revertants at 25 to 125 nM after 48 hrs by Ames test; format: toxicity, organism-based; settings: salmonella enterica subsp. enterica serovar typhimurium, 0.125 µM
Method in brief: (§2)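 Salmonella tester strains grown overnight in nutrient broth. Compound in DMSO added to 0.1 mL culture and preincubated 1 h at 37 °C with shaking, in duplicate. Mixed with 2 mL molten top agar and plated on Vogel-Bonner minimal agar. After 48 h at 37 °C, spontaneous and induced revertants per plate counted for each dose by laser colony counter, against negative controls.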

Salmonella typhimurium [7] = experiment: Mutagenic activity in Salmonella Typhimurium TA100 assessed as number of spontaneous and drug-induced revertants at 25 to 125 nM after 48 hrs by Ames test; format: toxicity, organism-based; settings: salmonella enterica subsp. enterica serovar typhimurium, 0.125 µM; method in brief: as §2
[8] = Cytotoxicity against human HFF cells after 72 hrs by MTT assay; format: cell-based; method in brief: as §1
Salmonella typhimurium [9] = experiment: Mutagenic activity in Salmonella Typhimurium TA98 assessed as number of spontaneous and drug-induced revertants at 25 to 125 nM after 48 hrs by Ames test; format: toxicity, organism-based; settings: salmonella enterica subsp. enterica serovar typhimurium, 0.125 µM; method in brief: as §2
Salmonella typhimurium [10] = experiment: Mutagenic activity in Salmonella Typhimurium TA102 assessed as number of spontaneous and drug-induced revertants at 25 to 125 nM after 48 hrs by Ames test; format: toxicity, organism-based; settings: salmonella enterica subsp. enterica serovar typhimurium, 0.125 µM; method in brief: as §2
HepG2 = experiment: Cytotoxicity against human HepG2 cells at > 125 uM after 72 hrs by MTT assay; format: cell-based; settings: hepg2, 72 h; method in brief: as §1
Toxoplasma gondii = experiment: Antiparasitic activity against Toxoplasma gondii PRU tachyzoites harboring beta-Gal gene infected in human HFF cells after 72 hrs by microtiter plate based assay; format: functional, cell-based
Method in brief: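 T. gondii PRU-b-Gal tachyzoites kept by serial passage in confluent human foreskin fibroblast (HFF) monolayers. Compounds in DMSO (final <0.5% v/v) added at various concentrations in triplicate. Controls: DMSO-treated, pyrimethamine, and uninfected drug-free monolayers. Incubated 72 h at 37 °C, 6% CO2. Read by colorimetric microtiter assay.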

| Compound | Ratio CC50/IC50 [1] | CC50 at 72 h [2] | pIC50 (Plasmodium falciparum [3]) | other results |
| --- | --- | --- | --- | --- |
| Fc1ccc(Oc2nc(C(Cl)(Cl)Cl)nc3ccccc23)cc1 | 12.3 | 29.5 µM | 5.62 |  |
| Oc1nc(C(Cl)(Cl)Cl)nc2ccccc12 | <0.42 | 21 µM |  | Activity (Plasmodium falciparum [4]): inactive |
| Clc1ccccc1Oc1nc(C(Cl)(Cl)Cl)nc2ccccc12 | 7.6 | 33.6 µM | 5.36 |  |
| O=[N+]([O-])c1ccc(Oc2nc(C(Cl)(Cl)Cl)nc3ccccc23)cc1 | >4.6 | > 16 µM | 5.46 | solubility [5]: Insoluble |
| Cc1nc(Oc2ccc(Cl)cc2)c2ccccc2n1 | 0.9 | 26 µM | 4.55 |  |
| Cc1cccc(Oc2nc(C(Cl)(Cl)Cl)nc3ccccc23)c1 | 2.6 | 7.6 µM | 5.54 |  |
| Fc1cccc(Oc2nc(C(Cl)(Cl)Cl)nc3ccccc23)c1 | 18.1 | 41.7 µM | 5.64 |  |
| COc1cccc2c1C(=O)c1c(O)c3c(c(O)c1C2=O)C[C@@](O)(C(=O)CO)C[C@@H]3O[C@H]1C[C@H](N)[C@H](O)[C@H](C)O1 [DOXORUBICIN] |  | 0.2 µM |  | Activity (Salmonella typhimurium [6]): Toxic; Activity (Salmonella typhimurium [7]): Toxic; CC50 at 72 h [8]: 0.03 µM; Activity (Salmonella typhimurium [9]): Toxic; Activity (Salmonella typhimurium [10]): Toxic |
| COc1ccc(Oc2nc(C(Cl)(Cl)Cl)nc3ccccc23)cc1 | 11.8 | 34.1 µM | 5.54 |  |
| Clc1nc(C(Cl)(Cl)Cl)nc2ccccc12 | >2.3 |  |  | Activity (HepG2): Non-toxic |
| ClC(Cl)(Cl)c1nc(Oc2ccccc2)c2ccccc2n1 | 16 | 50 µM | 5.51 |  |
| O=[N+]([O-])c1cccc(Oc2nc(C(Cl)(Cl)Cl)nc3ccccc23)c1 | 12.1 | 36.3 µM | 5.52 |  |
| FC(F)(F)c1ccccc1Oc1nc(C(Cl)(Cl)Cl)nc2ccccc12 | 10.6 | 34.9 µM | 5.48 |  |
| ClC(Cl)(Cl)c1nc(Oc2ccc3ccccc3c2)c2ccccc2n1 | 1.6 | 3.6 µM | 5.64 |  |
| Cc1ccccc1Oc1nc(C(Cl)(Cl)Cl)nc2ccccc12 | 4.6 | 25.1 µM | 5.26 |  |
| COc1ccccc1Oc1nc(C(Cl)(Cl)Cl)nc2ccccc12 | 1.1 | 6.7 µM | 5.22 |  |
| FC(F)(F)c1cccc(Oc2nc(C(Cl)(Cl)Cl)nc3ccccc23)c1 | 10.9 | 25.1 µM | 5.64 |  |
| Cc1ccc(Oc2nc(C(Cl)(Cl)Cl)nc3ccccc23)cc1C | 8.8 | 29 µM | 5.48 |  |
| FC(F)(F)c1ccc(Oc2nc(C(Cl)(Cl)Cl)nc3ccccc23)cc1 | 16.4 | 29.6 µM | 5.74 |  |
| FC(F)(F)c1nc(Oc2ccc(Cl)cc2)c2ccccc2n1 | 1.1 | 72 µM | 4.17 |  |
| ClC(Cl)(Cl)c1nc(Oc2cccc3ccccc23)c2ccccc2n1 | 0.6 | 2.4 µM | 5.41 |  |
| Clc1cccc(Oc2nc(C(Cl)(Cl)Cl)nc3ccccc23)c1 | 10.9 | 26.1 µM | 5.62 |  |
| Fc1ccccc1Oc1nc(C(Cl)(Cl)Cl)nc2ccccc12 | 7.7 | 38.3 µM | 5.30 |  |
| O=[N+]([O-])c1ccccc1Oc1nc(C(Cl)(Cl)Cl)nc2ccccc12 | >1.6 | > 8 µM | 5.31 | solubility [5]: Insoluble |
| Cc1ccc(Oc2nc(C(Cl)(Cl)Cl)nc3ccccc23)cc1 | 13.4 | 42.8 µM | 5.49 |  |
| COc1cccc(Oc2nc(C(Cl)(Cl)Cl)nc3ccccc23)c1 | 0.3 | 0.6 µM | 5.72 |  |
| CCc1nc(N)nc(N)c1-c1ccc(Cl)cc1 [PYRIMETHAMINE] |  | 7.1 µM |  | pIC50 (Toxoplasma gondii): 5.96; CC50 at 72 h [8]: > 50 µM |
| C[C@H]1c2cccc(O)c2C(=O)C2=C(O)[C@]3(O)C(=O)C(C(N)=O)=C(O)[C@@H](N(C)C)[C@@H]3[C@@H](O)[C@@H]21.O [DOXYCYCLINE] | 4.2 | 20 µM | 5.32 |  |
